# Results from ChEMBL document CHEMBL4689842, “EUbOPEN Chemogenomics Library wave 1” (2021).
# Tested on: U2OS
# Assay: Multiplex assay against U2OS
# Format: toxicity, cell-based
# Conditions: human
# Summary of the method: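 On a CQ1 microscope at 37°C and 5% CO2, live cells were imaged after compound addition. They had been stained at seeding with Hoechst33342, BioTracker Green Microtubule Cytoskeleton Dye, MitoTracker Red and Annexin V Alexa Fluor 680. CellPathfinder machine-learning gating assigned cells to Hoechst high-intensity objects or normal cells, normal cells to healthy, pyknosed or fragmented nuclei, and pyknosed cells to mitotic or apoptotic. Tubulin, mitochondrial-mass and membrane-permeability phenotypes are per cents of healthy-nucleus cells.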
# [1] = 12 h, 1 µM, compound concentration 1 uM, replicate 1
# [2] = 12 h, 1 µM, compound concentration 1 uM, replicate 2
# [3] = 12 h, 10 µM, compound concentration 10 uM, replicate 1
# [4] = 12 h, 10 µM, compound concentration 10 uM, replicate 2
# [5] = 24 h, 1 µM, compound concentration 1 uM, replicate 1
# [6] = 24 h, 1 µM, compound concentration 1 uM, replicate 2
# [7] = 24 h, 10 µM, compound concentration 10 uM, replicate 1
# [8] = 24 h, 10 µM, compound concentration 10 uM, replicate 2
# [9] = 48 h, 1 µM, compound concentration 1 uM, replicate 1
# [10] = 48 h, 1 µM, compound concentration 1 uM, replicate 2
# [11] = 48 h, 10 µM, compound concentration 10 uM, replicate 1
# [12] = 48 h, 10 µM, compound concentration 10 uM, replicate 2
structure (smiles),measurement,setting,value
Cc1ccc(C(=O)Nc2cccc(C(F)(F)F)c2)cc1Nc1nc(-c2cccnc2)nc2c1cnn2C,Population Apoptotic (%),[1],41%
same,Population Fragmented Nuclei (%),[1],18%
same,Population Healthy Nuclei (%),[1],63%
same,Population Hoechst High Intensity Objects (%),[1],10%
same,Population Membrane Permeable-Phenotype (%),[1],8%
same,Population Mitochondria Different-Phenotype (%),[1],12%
same,Population Mitotic Cells (%),[1],58%
same,Population Normal (%),[1],89%
same,Population Pyknosed Nuclei (%),[1],18%
same,Population Tubulin-Different-Phenotype (%),[1],13%
same,Total Cell Count,[1],151
same,Population Apoptotic (%),[2],50%
same,Population Fragmented Nuclei (%),[2],14%
same,Population Healthy Nuclei (%),[2],73%
same,Population Hoechst High Intensity Objects (%),[2],3%
same,Population Membrane Permeable-Phenotype (%),[2],6%
same,Population Mitochondria Different-Phenotype (%),[2],25%
same,Population Mitotic Cells (%),[2],50%
same,Population Normal (%),[2],96%
same,Population Pyknosed Nuclei (%),[2],12%
same,Population Tubulin-Different-Phenotype (%),[2],14%
same,Total Cell Count,[2],101
same,Population Apoptotic (%),[3],69%
same,Population Fragmented Nuclei (%),[3],13%
same,Population Healthy Nuclei (%),[3],48%
same,Population Hoechst High Intensity Objects (%),[3],6%
same,Population Membrane Permeable-Phenotype (%),[3],53%
same,Population Mitochondria Different-Phenotype (%),[3],87%
same,Population Mitotic Cells (%),[3],30%
same,Population Normal (%),[3],93%
same,Population Pyknosed Nuclei (%),[3],38%
same,Population Tubulin-Different-Phenotype (%),[3],98%
same,Total Cell Count,[3],147
same,Population Apoptotic (%),[4],61%
same,Population Fragmented Nuclei (%),[4],18%
same,Population Healthy Nuclei (%),[4],42%
same,Population Hoechst High Intensity Objects (%),[4],8%
same,Population Membrane Permeable-Phenotype (%),[4],78%
same,Population Mitochondria Different-Phenotype (%),[4],92%
same,Population Mitotic Cells (%),[4],38%
same,Population Normal (%),[4],91%
same,Population Pyknosed Nuclei (%),[4],39%
same,Population Tubulin-Different-Phenotype (%),[4],100%
same,Total Cell Count,[4],66
same,Population Apoptotic (%),[5],42%
same,Population Fragmented Nuclei (%),[5],10%
same,Population Healthy Nuclei (%),[5],75%
same,Population Hoechst High Intensity Objects (%),[5],9%
same,Population Membrane Permeable-Phenotype (%),[5],2%
same,Population Mitochondria Different-Phenotype (%),[5],14%
same,Population Mitotic Cells (%),[5],57%
same,Population Normal (%),[5],90%
same,Population Pyknosed Nuclei (%),[5],13%
same,Population Tubulin-Different-Phenotype (%),[5],8%
same,Total Cell Count,[5],153
same,Population Apoptotic (%),[6],27%
same,Population Fragmented Nuclei (%),[6],12%
same,Population Healthy Nuclei (%),[6],72%
same,Population Hoechst High Intensity Objects (%),[6],3%
same,Population Membrane Permeable-Phenotype (%),[6],7%
same,Population Mitochondria Different-Phenotype (%),[6],29%
same,Population Mitotic Cells (%),[6],72%
same,Population Normal (%),[6],96%
same,Population Pyknosed Nuclei (%),[6],14%
same,Population Tubulin-Different-Phenotype (%),[6],16%
same,Total Cell Count,[6],101
same,Population Healthy Nuclei (%),[7],16%
same,Population Hoechst High Intensity Objects (%),[7],4%
same,Population Membrane Permeable-Phenotype (%),[7],80%
same,Population Mitochondria Different-Phenotype (%),[7],100%
same,Population Mitotic Cells (%),[7],10%
same,Population Normal (%),[7],95%
same,Population Pyknosed Nuclei (%),[7],57%
same,Total Cell Count,[7],166
same,Population Apoptotic (%),[8],90%
same,Population Fragmented Nuclei (%),[8],26%
same,Population Healthy Nuclei (%),[8],11%
same,Population Hoechst High Intensity Objects (%),[8],20%
same,Population Membrane Permeable-Phenotype (%),[8],100%
same,Population Mitochondria Different-Phenotype (%),[8],75%
same,Population Mitotic Cells (%),[8],9%
same,Population Normal (%),[8],79%
same,Population Pyknosed Nuclei (%),[8],61%
same,Population Tubulin-Different-Phenotype (%),[8],100%
same,Total Cell Count,[8],77
same,Population Apoptotic (%),[9],58%
same,Population Fragmented Nuclei (%),[9],11%
same,Population Healthy Nuclei (%),[9],80%
same,Population Hoechst High Intensity Objects (%),[9],4%
same,Population Membrane Permeable-Phenotype (%),[9],6%
same,Population Mitochondria Different-Phenotype (%),[9],22%
same,Population Mitotic Cells (%),[9],41%
same,Population Normal (%),[9],95%
same,Population Pyknosed Nuclei (%),[9],8%
same,Population Tubulin-Different-Phenotype (%),[9],10%
same,Total Cell Count,[9],140
same,Population Apoptotic (%),[10],70%
same,Population Fragmented Nuclei (%),[10],7%
same,Population Healthy Nuclei (%),[10],78%
same,Population Hoechst High Intensity Objects (%),[10],10%
same,Population Membrane Permeable-Phenotype (%),[10],11%
same,Population Mitochondria Different-Phenotype (%),[10],29%
same,Population Mitotic Cells (%),[10],30%
same,Population Normal (%),[10],89%
same,Population Pyknosed Nuclei (%),[10],14%
same,Population Tubulin-Different-Phenotype (%),[10],22%
same,Total Cell Count,[10],93
same,Population Apoptotic (%),[11],96%
same,Population Fragmented Nuclei (%),[11],35%
same,Population Healthy Nuclei (%),[11],10%
same,Population Hoechst High Intensity Objects (%),[11],10%
same,Population Membrane Permeable-Phenotype (%),[11],100%
same,Population Mitochondria Different-Phenotype (%),[11],100%
same,Population Mitotic Cells (%),[11],3%
same,Population Normal (%),[11],90%
same,Population Pyknosed Nuclei (%),[11],54%
same,Population Tubulin-Different-Phenotype (%),[11],100%
same,Total Cell Count,[11],219
same,Population Apoptotic (%),[12],100%
same,Population Fragmented Nuclei (%),[12],25%
same,Population Healthy Nuclei (%),[12],21%
same,Population Hoechst High Intensity Objects (%),[12],28%
same,Population Mitotic Cells (%),[12],0%
same,Population Normal (%),[12],71%
same,Population Pyknosed Nuclei (%),[12],53%
same,Total Cell Count,[12],77
CCCS(=O)(=O)c1nc(NC2CC2)cc(-c2ccc3c(ccn3C3CC(C)(C)NC(C)(C)C3)c2)n1,Population Apoptotic (%),[1],39%
same,Population Fragmented Nuclei (%),[1],16%
same,Population Healthy Nuclei (%),[1],62%
same,Population Hoechst High Intensity Objects (%),[1],6%
same,Population Membrane Permeable-Phenotype (%),[1],8%
same,Population Mitochondria Different-Phenotype (%),[1],30%
same,Population Mitotic Cells (%),[1],60%
same,Population Normal (%),[1],93%
same,Population Pyknosed Nuclei (%),[1],21%
same,Population Tubulin-Different-Phenotype (%),[1],24%
same,Total Cell Count,[1],588
same,Population Apoptotic (%),[2],38%
same,Population Fragmented Nuclei (%),[2],14%
same,Population Healthy Nuclei (%),[2],71%
same,Population Hoechst High Intensity Objects (%),[2],5%
same,Population Membrane Permeable-Phenotype (%),[2],5%
same,Population Mitochondria Different-Phenotype (%),[2],41%
same,Population Mitotic Cells (%),[2],61%
same,Population Normal (%),[2],94%
same,Population Pyknosed Nuclei (%),[2],13%
same,Population Tubulin-Different-Phenotype (%),[2],29%
same,Total Cell Count,[2],1044
same,Population Apoptotic (%),[3],86%
same,Population Fragmented Nuclei (%),[3],83%
same,Population Healthy Nuclei (%),[3],0%
same,Population Hoechst High Intensity Objects (%),[3],6%
same,Population Membrane Permeable-Phenotype (%),[3],0%
same,Population Mitochondria Different-Phenotype (%),[3],0%
same,Population Mitotic Cells (%),[3],13%
same,Population Normal (%),[3],93%
same,Population Pyknosed Nuclei (%),[3],16%
same,Population Tubulin-Different-Phenotype (%),[3],0%
same,Total Cell Count,[3],142
same,Population Apoptotic (%),[4],92%
same,Population Fragmented Nuclei (%),[4],75%
same,Population Healthy Nuclei (%),[4],4%
same,Population Hoechst High Intensity Objects (%),[4],7%
same,Population Membrane Permeable-Phenotype (%),[4],100%
same,Population Mitochondria Different-Phenotype (%),[4],38%
same,Population Mitotic Cells (%),[4],7%
same,Population Normal (%),[4],92%
same,Population Pyknosed Nuclei (%),[4],19%
same,Population Tubulin-Different-Phenotype (%),[4],84%
same,Total Cell Count,[4],101
same,Population Apoptotic (%),[5],50%
same,Population Fragmented Nuclei (%),[5],16%
same,Population Healthy Nuclei (%),[5],67%
same,Population Hoechst High Intensity Objects (%),[5],10%
same,Population Membrane Permeable-Phenotype (%),[5],5%
same,Population Mitotic Cells (%),[5],50%
same,Population Normal (%),[5],89%
same,Population Pyknosed Nuclei (%),[5],16%
same,Population Tubulin-Different-Phenotype (%),[5],9%
same,Total Cell Count,[5],749
same,Population Apoptotic (%),[6],22%
same,Population Fragmented Nuclei (%),[6],15%
same,Population Healthy Nuclei (%),[6],66%
same,Population Hoechst High Intensity Objects (%),[6],5%
same,Population Membrane Permeable-Phenotype (%),[6],10%
same,Population Mitochondria Different-Phenotype (%),[6],21%
same,Population Mitotic Cells (%),[6],77%
same,Population Normal (%),[6],94%
same,Population Pyknosed Nuclei (%),[6],18%
same,Population Tubulin-Different-Phenotype (%),[6],29%
same,Total Cell Count,[6],1113
same,Population Apoptotic (%),[7],86%
same,Population Fragmented Nuclei (%),[7],80%
same,Population Healthy Nuclei (%),[7],0%
same,Population Hoechst High Intensity Objects (%),[7],6%
same,Population Membrane Permeable-Phenotype (%),[7],100%
same,Population Mitochondria Different-Phenotype (%),[7],25%
same,Population Mitotic Cells (%),[7],13%
same,Population Normal (%),[7],93%
same,Population Pyknosed Nuclei (%),[7],18%
same,Population Tubulin-Different-Phenotype (%),[7],100%
same,Total Cell Count,[7],151
same,Population Apoptotic (%),[8],90%
same,Population Fragmented Nuclei (%),[8],73%
same,Population Healthy Nuclei (%),[8],10%
same,Population Hoechst High Intensity Objects (%),[8],7%
same,Population Membrane Permeable-Phenotype (%),[8],96%
same,Population Mitochondria Different-Phenotype (%),[8],75%
same,Population Mitotic Cells (%),[8],10%
same,Population Normal (%),[8],92%
same,Population Pyknosed Nuclei (%),[8],15%
same,Population Tubulin-Different-Phenotype (%),[8],96%
same,Total Cell Count,[8],104
same,Population Apoptotic (%),[9],37%
same,Population Fragmented Nuclei (%),[9],16%
same,Population Healthy Nuclei (%),[9],69%
same,Population Hoechst High Intensity Objects (%),[9],6%
same,Population Membrane Permeable-Phenotype (%),[9],5%
same,Population Mitochondria Different-Phenotype (%),[9],15%
same,Population Mitotic Cells (%),[9],62%
same,Population Normal (%),[9],93%
same,Population Pyknosed Nuclei (%),[9],14%
same,Population Tubulin-Different-Phenotype (%),[9],14%
same,Total Cell Count,[9],831
same,Population Apoptotic (%),[10],58%
same,Population Fragmented Nuclei (%),[10],11%
same,Population Healthy Nuclei (%),[10],68%
same,Population Hoechst High Intensity Objects (%),[10],8%
same,Population Membrane Permeable-Phenotype (%),[10],24%
same,Population Mitochondria Different-Phenotype (%),[10],17%
same,Population Mitotic Cells (%),[10],41%
same,Population Normal (%),[10],91%
same,Population Pyknosed Nuclei (%),[10],20%
same,Population Tubulin-Different-Phenotype (%),[10],23%
same,Total Cell Count,[10],1197
same,Population Apoptotic (%),[11],90%
same,Population Fragmented Nuclei (%),[11],81%
same,Population Healthy Nuclei (%),[11],1%
same,Population Hoechst High Intensity Objects (%),[11],7%
same,Population Membrane Permeable-Phenotype (%),[11],100%
same,Population Mitochondria Different-Phenotype (%),[11],37%
same,Population Mitotic Cells (%),[11],9%
same,Population Normal (%),[11],92%
same,Population Pyknosed Nuclei (%),[11],16%
same,Population Tubulin-Different-Phenotype (%),[11],75%
same,Total Cell Count,[11],198
same,Population Apoptotic (%),[12],80%
same,Population Fragmented Nuclei (%),[12],73%
same,Population Healthy Nuclei (%),[12],15%
same,Population Hoechst High Intensity Objects (%),[12],8%
same,Population Membrane Permeable-Phenotype (%),[12],97%
same,Population Mitochondria Different-Phenotype (%),[12],81%
same,Population Mitotic Cells (%),[12],19%
same,Population Normal (%),[12],91%
same,Population Pyknosed Nuclei (%),[12],10%
same,Population Tubulin-Different-Phenotype (%),[12],94%
same,Total Cell Count,[12],131
